Screening results deposited in PubChem by several laboratories.
CYP2C19 act – activators of human cytochrome P450 2C19; P33261; activation factor at 5 µM; AID 1025; 96,000 tested, under 10 active; recombinant CYP2C19, luciferin-H EGE luminescence; stronger effect = higher value; 0 = fully inhibited enzyme, 1 = untreated enzyme;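 active = activation factor of at least 2 at 5 µM in the primary screen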
CYP2C9 inh – blocks human cytochrome P450 2C9; P11712; CYP2C9 Supersomes, luciferin-H conversion, luminescence; inhibition, % at 5 µM; actives 20% (n = 96,000); AID 777;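 active = blocking of liver enzyme CYP2C9 beyond about 50% at 5 µM, limit read from the data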
Target sequence (P11712 whole entry, looked up): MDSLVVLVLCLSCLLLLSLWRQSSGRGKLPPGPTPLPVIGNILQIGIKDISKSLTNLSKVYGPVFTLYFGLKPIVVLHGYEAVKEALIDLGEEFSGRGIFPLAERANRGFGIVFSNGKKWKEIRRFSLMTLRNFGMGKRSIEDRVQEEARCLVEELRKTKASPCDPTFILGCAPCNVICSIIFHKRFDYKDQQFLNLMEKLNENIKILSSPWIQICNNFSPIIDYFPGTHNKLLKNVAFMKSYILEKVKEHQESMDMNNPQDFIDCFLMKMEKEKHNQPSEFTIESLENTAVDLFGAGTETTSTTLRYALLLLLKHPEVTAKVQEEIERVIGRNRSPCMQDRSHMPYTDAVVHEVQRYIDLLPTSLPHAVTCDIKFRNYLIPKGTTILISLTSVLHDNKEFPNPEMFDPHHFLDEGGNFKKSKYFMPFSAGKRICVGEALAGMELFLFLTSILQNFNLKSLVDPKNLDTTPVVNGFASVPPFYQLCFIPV
HIV Rev-RRE inh – disrupts HIV-1 Rev binding to RRE RNA; P05866; Rev peptide-RRE RNA binding, FRET; inhibition, % at 8 µM; actives 0.79% (n = 97,000);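 active = inhibition above the screen-wide mean plus 3 SD, cut at about 35% in these data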
Target sequence (P05866 whole entry, looked up): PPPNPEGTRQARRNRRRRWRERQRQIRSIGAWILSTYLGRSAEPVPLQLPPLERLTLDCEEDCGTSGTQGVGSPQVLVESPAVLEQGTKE
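Test system: labelled RRE RNA duplex and labelled Rev peptide. Times: 5 min compound–RNA preincubation, then 15 min with peptide, 25 °C. Doses: single-dose 8 µM. Measured by: FRET, excitation 480 nm, emission 540 nm donor and 671 nm acceptor. Measure: % inhibition of FRET ratio versus controls.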
CYP2C9 act – increases human cytochrome P450 2C9 activity | P11712 | recombinant CYP2C9, luciferin-H conversion, luminescence; stronger effect = higher value; factor 1 = untreated enzyme, 0 = blocked | activation factor at 5 µM | actives 1.4% (n = 96,000) | AID 1024;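 active = activation factor of 2 or more for CYP2C9 at a 5 µM dose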
CYP2C19 inhib – human CYP2C19 inhibition; P33261; CYP2C19 Supersomes, luciferin-H EGE luminescence, 30 min; inhibition, % at 5 µM; actives 21% (n = 96,000);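 active = CYP2C19 inhibition above a set limit at 5 µM in the primary screen, cut at about 50% in these data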
Cav3 T inh – blocks human Cav3.2 T-type calcium channel. O95180. Cav3.2-expressing cells, Fluo-4 calcium fluorescence FDSS; stronger effect = lower value. B-score at 10 µM. actives 4% (n = 100,000);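 active = single-dose well whose peak fluorescence ratio is a statistical outlier from its plate by either plate-standardised score or position-corrected B-score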
Each line names hits and unclear results; the compound was inactive in the other large screens; [ ] = another dose, or the depositor's remark. Sampled rows, rich in hits. Any-hit rate of the full collection: about 27%.

Cc1cc(C)c(NC(=O)CS(=O)CC(=O)NC2CCCc3ccccc32)c(C)c1 (stereo unspecified)	none
N#Cc1c(C(F)(F)F)cc(-c2ccccc2)nc1SCc1nc(N)nc(N2CCOCC2)n1	CYP2C9 inh 80, CYP2C19 inhib 81 (no result: HIV Rev-RRE inh)
CC1=C(C(=O)Nc2ccccc2)C(c2ccc(C)o2)N2C(=O)CSC2=N1 (stereo unspecified)	CYP2C19 inhib 64, Cav3 T inh -7.9
COc1ccc(-n2c(COc3ccc(C)cc3)nnc2SCc2ccc(C#N)cc2)cc1	none
CC1CCC2(CC1)C(Nc1cccc(Cl)c1)=NC(=S)N2CC#N (stereo unspecified)	none (no result: CYP2C19 act, CYP2C9 inh, CYP2C9 act, CYP2C19 inhib)
CCc1ccc(C2=NN(c3ccc(S(N)(=O)=O)cc3)C(c3ccc(F)cc3)C2)cc1 (stereo unspecified)	none
CCCN1C(=O)C(O)(CC(=O)c2ccc3c(c2)OCCO3)c2ccccc21 (stereo unspecified)	CYP2C19 inhib 76
O=C(COc1ccc(Br)cc1CO)Nc1ccccc1	CYP2C9 inh 71, CYP2C19 inhib 89
CC1CCc2nc3ccc(S(=O)(=O)N4CCC(C(=O)NC5CCCC5)CC4)cc3c(C(=O)O)c2C1 (stereo unspecified)	CYP2C9 inh 60
O=C1c2ccccc2C(=O)N1CCCc1nc(-c2ccncc2)no1	none
CC1CCN(CCCNC(=O)c2ccc(CSCc3cccc(Cl)c3)o2)CC1	none
CCn1c(SCC(=O)Nc2nc3c(s2)CCCC3)nnc1-c1ccccc1	CYP2C9 inh 88, CYP2C19 inhib 81
CCn1c(=O)c2cc(C(=O)N3CCN(C(=O)c4ccco4)CC3)sc2c2ccccc21	none (no result: CYP2C19 act, CYP2C9 inh, HIV Rev-RRE inh, CYP2C9 act, CYP2C19 inhib)
Cc1cc(N2C(=O)C(=O)/C(=C(/O)c3ccc(F)cc3)C2c2ccc(Cl)cc2)no1 (stereo unspecified)	CYP2C9 inh 56.7, Cav3 T inh -6.16
CC(Sc1ccsc1[N+](=O)[O-])C(=O)NCCc1ccc(Cl)cc1 (stereo unspecified)	CYP2C9 inh 70, CYP2C19 inhib 57
COc1cc(C(=O)N2CCN(C(=O)Cc3ccccc3)CC2)cc(OC)c1OC	none (no result: Cav3 T inh)
CC1CCCCC1NC(=S)Nc1ccc(SC(F)F)cc1 (stereo unspecified)	CYP2C9 act 2.3, CYP2C19 inhib 61
Cc1cccc(NC(=O)COC(=O)CNC(=O)C2CCCCC2)c1	none
O=C(CCn1cccc1)N1CCc2ccccc21	CYP2C19 inhib 52 (no result: HIV Rev-RRE inh)
Cc1ccc(CNC(=O)C2CCC(=O)N2CCc2ccccc2)cc1 (stereo unspecified)	none
COc1ccc(C(=O)NCc2ccc3c(c2)cc(C)n3C)cc1	none (no result: CYP2C19 act, CYP2C9 inh, HIV Rev-RRE inh, CYP2C9 act, CYP2C19 inhib)
CCOC(=O)C(C)n1cnc2sc3c(c2c1=O)CCC3 (stereo unspecified)	none
COC(=O)c1ccccc1NC(=O)C1CCN(S(C)(=O)=O)CC1	none
CCOC(=O)C1CCN(c2c(NCc3ccc(C(=O)NC4CCCC4)cc3)c(=O)c2=O)CC1	CYP2C9 inh 60.6
O=C(c1ccccc1F)N(Cc1ccc(F)cc1)C1CCS(=O)(=O)C1 (stereo unspecified)	CYP2C19 inhib 83
COc1ccccc1NC(=S)NCCc1ccccc1	CYP2C19 inhib 81.5
CC(Sc1ccc2c(c1)OCCO2)C(=O)Nc1ncc(Cl)cc1Cl (stereo unspecified)	CYP2C19 inhib 69.6
CC(C)CC(=O)Nc1ccccc1N1CCOCC1	none
Cc1ccc2[nH]c(=O)c(CN(CC3CCCO3)C(=O)c3ccncc3)cc2c1 (stereo unspecified)	CYP2C9 inh 84, CYP2C19 inhib 98
O=C(C1CCCN(S(=O)(=O)c2ccc(Br)s2)C1)N1CCCCCC1 (stereo unspecified)	CYP2C19 inhib 63
CCCC(=O)Nc1cc(C)c2c(=O)oc3ccccc3c2n1	Cav3 T inh -3.9 (no result: CYP2C19 act, CYP2C9 inh, HIV Rev-RRE inh, CYP2C9 act, CYP2C19 inhib)
COc1ccc([C@H]2[C@@H](C#N)[C@H](C#N)N3CCCN23)cc1	none (no result: CYP2C19 act, CYP2C9 inh, CYP2C9 act, CYP2C19 inhib)
CN(C)C(=O)Oc1ccc[n+](C)c1	none (no result: CYP2C19 act, CYP2C9 inh, HIV Rev-RRE inh, CYP2C9 act, CYP2C19 inhib)
COc1ccc(OCC(O)Cn2cnc(-c3ccc(Br)cc3)c2)cc1 (stereo unspecified)	none (no result: CYP2C19 act, CYP2C9 inh, CYP2C9 act, CYP2C19 inhib)
CC(Sc1ccccn1)C(=O)Nc1ccccc1 (stereo unspecified)	CYP2C19 inhib 81
COc1ccc(N2CCN(C(=O)c3sc4nc(-c5ccc(F)cc5)cn4c3C)CC2)cc1	none (no result: HIV Rev-RRE inh)
CC(C)C(=O)Nc1ccc2c(c1)nc(CCN1CCN(C)CC1)n2C	none
CCOC(=O)C(=O)Nc1ccc(S(=O)(=O)N2CCOCC2)cc1OC	none
Cc1ccc(NC2OC(CO)C(O)C(O)C2O)cc1 (stereo unspecified)	none
O=C(CCNS(=O)(=O)c1cccc2nsnc12)NC1CCN(Cc2ccccc2)CC1	none (no result: HIV Rev-RRE inh)
O=C(CCc1ccccc1)Nc1cccc(NC(=O)CCc2ccccc2)c1	CYP2C9 inh 88
CSc1nnc(Nc2ccccc2C)s1	CYP2C19 inhib 68
O=C(CN(Cc1ccco1)C(=O)CNS(=O)(=O)c1ccc(Cl)cc1)NC1CCCCC1	Cav3 T inh -4.8
O=C(/C=C/c1ccccc1)NCCSCc1ccccc1Cl	CYP2C9 inh 57, Cav3 T inh -5.7
N/C(=N\S(=O)(=O)c1ccc(Cl)s1)c1ccccc1	CYP2C19 inhib 96.7, Cav3 T inh -5.82
COc1c(-c2ccc(O)c(O)c2)oc2cc(O)cc(O)c2c1=O	none (no result: CYP2C19 act, CYP2C9 inh, HIV Rev-RRE inh, CYP2C9 act, CYP2C19 inhib)
Cc1cccc(-n2ncc3c(NCc4ccccc4)ncnc32)c1	none (no result: HIV Rev-RRE inh, Cav3 T inh)
CC1=C(C(=O)Nc2ccccc2)C(c2ccccc2)N2C(=O)CSC2=N1 (stereo unspecified)	Cav3 T inh -11
O=C1CC(C(=O)N(c2ccc(F)cc2)C(C(=O)NC2CCCC2)c2ccccn2)CS1 (stereo unspecified)	none
COC(=O)CN(c1ccccc1OC)S(=O)(=O)c1ccccc1	none
Cc1noc(NC(=O)c2ccccc2)c1C#N	none
O=C(COc1ccc(Br)cc1CO)Nc1ccccc1F	CYP2C9 inh 67, CYP2C19 inhib 95
CCOC(=O)c1[nH]c(C)c(C(=O)OCCN2C(=O)c3ccccc3C2=O)c1C	CYP2C9 inh 84.7, CYP2C19 inhib 67.0 (no result: Cav3 T inh)
Cc1nc(Nc2nc3ccccc3o2)nc2c1CCC2	none
CC(=O)NC1C(=O)N=C(SCC(=O)NC2CCCCC2)NC1=O (stereo unspecified)	none
Cc1cc(NC(=O)COc2ccc(N(C)S(=O)(=O)c3ccccc3)cc2)no1	CYP2C9 inh 55.3
CCOc1cccc2cc(C(=O)N3CCc4ccccc4C3)c(=O)oc12	CYP2C9 act 2.5, CYP2C19 inhib 68
O=C(CSc1nc2cc(Cl)ccc2s1)c1ccco1	CYP2C19 inhib 89 (no result: HIV Rev-RRE inh)
Nc1nonc1C(=O)NCCNCc1ccccc1OCc1ccccc1F	Cav3 T inh -6.1
